Assay results: ChEMBL document CHEMBL1125314, “Synthesis and evaluation of 2-pyridinone derivatives as HIV-1 specific reverse transcriptase inhibitors. 1. Phthalimidoalkyl and -alkylamino analogues” (J Med Chem, 1992)

Tests used:
[1] = target: Human immunodeficiency virus type 1 reverse transcriptase (Human immunodeficiency virus 1, UniProt Q72547); experiment: Inhibition of HIV-1 reverse transcriptase.
[2] = The compound was tested for hydrolysis rate at pH 8.2; assay type: ADME; conditions: buffer
Outline: (§1)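 Aqueous hydrolysis of the (aminomethyl)phthalimides followed at pH 7, 8.2 (the pH used for the RT enzyme measurements) and 9.0. Results are expressed as the observed rate constant k_obs in units of 10⁻³ min⁻¹.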

[3] = The compound was tested for hydrolysis rate at pH 7; assay type: ADME; conditions: buffer; outline: as §1
[4] = The compound was tested for hydrolysis rate at pH 9; assay type: ADME; conditions: buffer; outline: as §1

Compound	IC50 [1] [µM]	k obs [2] [min⁻¹]	k obs [3] [min⁻¹]	k obs [4] [min⁻¹]
CCCCc1cc(NCN2C(=O)c3ccccc3C2=O)c(O)nc1C	0.128	–	–	–
Cc1cc(NCN2C(=O)c3ccccc3C2=O)c(O)nc1C	0.218	–	–	–
CCCc1cc(NCN2C(=O)c3ccccc3C2=O)c(=O)[nH]c1C	0.058	–	–	–
CCc1cc(NCCCN2C(=O)c3ccccc3C2=O)c(=O)[nH]c1C	190	–	–	–
CCC1=C(C)NC(OC)C(CCCN2C(=O)c3ccccc3C2=O)=C1 (stereo not given)	> 300	–	–	–
CCC1=C(C)NC(OC)C(C(O)CN2C(=O)c3ccccc3C2=O)=C1 (stereo not given)	> 300	–	–	–
CCc1cc(/C=C/N2C(=O)c3ccccc3C2=O)c(=O)[nH]c1C	54	–	–	–
CCc1cc(CN2C(=O)c3ccccc3C2=O)c(=O)[nH]c1C	26.5	–	–	–
O=C1c2ccccc2C(=O)N1CNc1cccnc1O	1.66	0.0039	0.00085	0.02417
CCC1=C(C)NC(OC)C(CCN2C(=O)c3ccccc3C2=O)=C1 (stereo not given)	6.2	–	–	–
CCc1cc(C(O)CN2C(=O)c3ccccc3C2=O)c(O)nc1C (stereo not given)	> 300	–	–	–
O=C1c2ccccc2C(=O)N1CCc1cccnc1O	> 300	–	–	–
CCc1cc(NCCN2C(=O)c3ccccc3C2=O)c(=O)[nH]c1C	45	–	–	–
CCc1nc(O)c(NCN2C(=O)c3ccccc3C2=O)cc1C	0.887	0.01001	0.00722	0.03627
Cc1ccc(NCN2C(=O)c3ccccc3C2=O)c(=O)[nH]1	8.1	0.0073	0.00424	0.027
CCC1=C(C)NC(OC)C(C(=O)CN2C(=O)c3ccccc3C2=O)=C1 (stereo not given)	> 300	–	–	–
CCc1cc(CCCN2C(=O)c3ccccc3C2=O)c(O)nc1C	210	–	–	–
O=C1c2ccccc2C(=O)N1CNc1cc2c(nc1O)CCCC2	3.7	0.013	0.00777	0.03678
CCC1=C(C)NC(OC)C(CN2C(=O)c3ccccc3C2=O)=C1 (stereo not given)	16	–	–	–
CCc1cc(C(=O)CN2C(=O)c3ccccc3C2=O)c(=O)[nH]c1C	> 300	–	–	–
CCc1cc(NCN2C(=O)c3ccccc3C2=O)c(O)nc1C	–	0.0101	0.00624	0.0243
